Test [1] addresses Botulinum neurotoxin type A (Clostridium botulinum) (UniProt P0DPI0). Nature of the test: Inhibition of recombinant Clostridium botulinum neurotoxin serotype A light chain assessed as Kinact to KI ratio at 50 uM after 1.5 hrs by SNAPtide FRET based assay.
Test [2] deals with T1, Botulinum neurotoxin type A (Clostridium botulinum, UniProt P0DPI0). In words: Competitive inhibition of recombinant Clostridium botulinum neurotoxin serotype A light chain assessed as [13C]-labeled 9-mer cleavage product formation using 66-mer substrate after 25 mins by LC-MS method. In a few lines:
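66-mer SNAP-25 substrate (5 µM) cleaved by recombinant BoNT/A LC (0.8 nM) in 40 mM HEPES pH 7.4 for 25 min. Quenched with 20% TFA. 13C-labelled 9-mer internal standard added, and cleavage product quantified by LCMS relative to it. IC50 derived from initial velocities using the rearranged IC50 equation.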

The target in test [3] is T1, Botulinum neurotoxin type A. Nature of the test: Competitive inhibition of Clostridium botulinum neurotoxin serotype A light chain.
For test [4] the target is unchanged. Nature of the test: Competitive inhibition of recombinant Clostridium botulinum neurotoxin serotype A light chain assessed as reduction in benzoquinone-mediated BoNT/A inactivation by SNAPtide FRET based assay.
Test [5] shares this target. In words: Competitive inhibition of recombinant Clostridium botulinum neurotoxin serotype A light chain assessed as reduction in initial rates of BoNT/A LC activity by SNAPtide FRET based assay. The method in brief: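 Recombinant 425-aa BoNT/A LC (18.5 nM) and SNAPtide (5 µM) in 40 mM HEPES + 0.1% Triton X-100, pH 7.4. Cleavage read by fluorescence. Velocities fitted to V = Vcontrol/(1 + [I]/IC50) to give IC50.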

In test [6] the target is Botulinum neurotoxin type A (Clostridium botulinum) (UniProt P0DPI0). Nature of the test: Irreversible inhibition of recombinant Clostridium botulinum neurotoxin serotype A light chain assessed as Kinact to KI ratio after 1.5 hrs by SNAPtide FRET based assay.
Test [7] shares this target. Nature of the test: Time dependent inhibition of recombinant Clostridium botulinum neurotoxin serotype A light chain assessed as Kinact to KI ratio at 200 uM by SNAPtide FRET based assay. In a few lines:
(§1)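 Recombinant 425-residue BoNT/A light chain (18.5 nM) with 5 µM SNAPtide FRET substrate in 40 mM HEPES, 0.1% Triton X-100, pH 7.4. Inhibitor is present with enzyme and substrate, without preincubation, across a range of concentrations.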

Test [8] is described as follows: Glutathione reactivity at 1 mM in presence of 1 mM glutathione containing PBS and 1 mM EDTA buffer at pH 7.4 assessed as remaining GSH level after 10 seconds by spectrophotometry by Ellman's method. In a few lines:
(§2)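 Compound (1 mM) incubated with glutathione (1 mM) in PBS + 1 mM EDTA, pH 7.4. At each time point, an aliquot was diluted 1:10 into 4 mg/mL DTNB and absorbance read at 412 nm. Compound blanks included. Free GSH quantified against a 0–1.25 mM GSH standard curve and expressed as % remaining.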
A general note: DTNB colorimetry detects thiols as they appear.

Test [9] can be described thus: Glutathione reactivity at 1 mM in presence of 1 mM glutathione containing PBS and 1 mM EDTA buffer at pH 7.4 assessed as remaining GSH level after 30 mins by spectrophotometry by Ellman's method. The method in brief: as §2
A short description of test [10]: Glutathione reactivity at 1 mM in presence of 1 mM glutathione containing PBS and 1 mM EDTA buffer at pH 7.4 assessed as second order rate constant by spectrophotometry by Ellman's method. In a few lines:
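Compound and glutathione (1 mM each) in PBS + 1 mM EDTA, pH 7.4. Free thiol followed over time by 1:10 dilution into 4 mg/mL DTNB, A412, with compound blanks and a GSH standard curve. Second-order kGSH of Michael adduct formation derived from 1/[GSH] − 1 = 2kGSH·t.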

A short description of test [11]: Glutathione reactivity at 1 mM in presence of 1 mM glutathione containing PBS and 1 mM EDTA buffer at pH 7.4 assessed as remaining GSH level after 1 hr by spectrophotometry by Ellman's method. In a few lines:
as §2

In test [12] the target is Botulinum neurotoxin type A (Clostridium botulinum) (UniProt P0DPI0). Nature of the test: Time dependent inhibition of recombinant Clostridium botulinum neurotoxin serotype A light chain assessed as Kinact to KI ratio after 1.5 hrs by SNAPtide FRET based assay. The method in brief: as §1
Test [13] has the same target. In words: Inhibition of recombinant Clostridium botulinum neurotoxin serotype A light chain assessed as [13C]-labeled 9-mer cleavage product formation at 50 uM using 66-mer substrate after 25 mins by LC-MS method. In a few lines:
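Inhibitors at 50 µM with recombinant BoNT/A LC (0.8 nM) and 66-mer substrate (5 µM) in 40 mM HEPES pH 7.4. Cleavage ran 25 min, then quenched with 20% TFA. 9-mer product quantified by LCMS against a 13C-labelled 9-mer internal standard.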

Experimental findings from ChEMBL document CHEMBL3351678, “Benzoquinones as inhibitors of botulinum neurotoxin serotype A” (Bioorg Med Chem, 2014) are described below.

Active and inactive are the calls of the source. The rule behind the calls is not given here.

Chain of Botulinum neurotoxin type A (Clostridium botulinum) (P0DPI0 2-448 limits assumed): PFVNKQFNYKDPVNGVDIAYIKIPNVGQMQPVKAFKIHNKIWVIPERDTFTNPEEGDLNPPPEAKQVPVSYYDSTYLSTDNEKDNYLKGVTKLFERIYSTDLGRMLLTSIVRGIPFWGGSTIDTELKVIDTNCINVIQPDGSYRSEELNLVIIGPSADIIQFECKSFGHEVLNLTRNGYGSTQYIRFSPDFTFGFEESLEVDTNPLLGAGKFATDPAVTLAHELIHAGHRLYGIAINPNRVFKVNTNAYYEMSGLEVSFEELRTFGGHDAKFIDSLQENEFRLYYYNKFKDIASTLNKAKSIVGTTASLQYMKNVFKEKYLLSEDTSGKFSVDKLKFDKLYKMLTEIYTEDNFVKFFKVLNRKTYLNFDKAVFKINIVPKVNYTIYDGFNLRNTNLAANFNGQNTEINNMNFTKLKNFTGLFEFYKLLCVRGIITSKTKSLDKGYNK
T1 sequence (P0DPI0 2-448 limits assumed): as above

With `Cc1ccc(C2=CC(=O)c3ccccc3C2=O)cc1`, the Ratio in test [1] was found to be 0.91 M⁻¹ s⁻¹.

Take `NCC(=O)Nc1cccc(OCc2ccccc2)c1`: in test [2] (read-out: IC50), the IC50 was determined as 417 µM.

Take `ONCC12CC3CC(CC(C3)C1)C2`: in [3], the affinity, expressed as Ki, was 0.46 µM. Further, the IC50 is 1.5 µM in test [4] and 1.6 µM in test [5].

For the molecule `O=C1C=CC(=O)C(Nc2cccc(C(=O)NCc3ccc(Oc4ccccc4)cc3)n2)=C1`, the Ratio in [1] stood at 1.7 M⁻¹ s⁻¹. Also, the IC50 in test [2] (read-out: IC50) is 2.3 µM.

As for `O=C1C=CC(=O)c2c(O)cccc21`, the Ratio amounted to 5.3 M⁻¹ s⁻¹ in test [1], 3.71 M⁻¹ s⁻¹ in [6] and 3.35 M⁻¹ s⁻¹ in test [7]. Besides, the Activity stood at 44% in [8] and 32% in test [9].

Turning to `O=C1C=CC(=O)c2cc(O)ccc21`, the Ratio stood at 0.94 M⁻¹ s⁻¹ in [1] and 1.17 M⁻¹ s⁻¹ in [6]. Besides, the Activity in test [8] is 71%; in test [9], 32%; in [11], 22%. In [10], the K was found to be 0.036 min⁻¹.

As for `O=C1C=CC(=O)C(c2ccccc2)=C1`, in test [1], the Ratio is 9.7 M⁻¹ s⁻¹. In addition, the results for the Activity in [8] and in test [9] were 21% and 8%, respectively.

Turning to `O=C1C=C(Cl)C(=O)C=C1Cl`, in [1], the Ratio was 84 M⁻¹ s⁻¹. For the same molecule, the Activity in [8] and in [9] was 0% throughout.

Regarding `O=C1C=CC(=O)c2ccccc21`, in test [1], the Ratio was found to be 2 M⁻¹ s⁻¹. Besides, the Activity in test [8] was determined as 47%; in test [9], 20%.

Consider `COC1=CC(=O)C(OC)=C(c2ccc(C)cc2)C1=O`, for which the Ratio in test [1] amounted to 0.82 M⁻¹ s⁻¹. In addition, the Activity in [8] turned out to be 89%; in test [9] it was 49%; in test [11], 35%. Further, the K in test [10] was found to be 0.032 min⁻¹.

As to `CC1=CC(=O)C(C(C)C)=CC1=O`, the Ratio in test [1] was found to be 0.38 M⁻¹ s⁻¹.

As to `COC1=CC(=O)C=C(OC)C1=O`, the inhibition entry in [1] is “inactive”. Moreover, the results for the Activity in test [8] and in test [9] were 45% and 0%, respectively.

In the case of `CC1=CC(=O)C=C(C)C1=O`, the inhibition entry in [1] is “inactive”. In addition, the Activity turned out to be 22% in test [8] and 0% in [9].

On to `CC1=CC(=O)c2ccccc2C1=O`, for which the Ratio in test [1] amounted to 1.1 M⁻¹ s⁻¹.

Consider `COc1cccc2c1C(=O)C=CC2=O`, for which, in [1], the Ratio amounted to 0.99 M⁻¹ s⁻¹. The Activity turned out to be 80% in test [8], 27% in test [9] and 14% in test [11]. Besides, the K in [10] is 0.053 min⁻¹.

With `COC1=C(c2ccc(C)cc2)C(=O)C=CC1=O`, in [1], the Ratio stood at 9.5 M⁻¹ s⁻¹. Also, the Activity in [8] is 25%; in test [9], 19%.

In the case of `O=C1C=CC(=O)c2c(O)ccc(O)c21`, the Ratio in [1] was determined as 2.2 M⁻¹ s⁻¹. Besides, the Activity amounted to 85% in test [8], 39% in [9] and 26% in test [11]. Also, the K in [10] is 0.025 min⁻¹.

Take `O=C(NCc1ccc(Oc2ccccc2)cc1)c1ccccn1`: the IC50 in test [2] (read-out: IC50) is 570 µM.

As to `O=C(NCc1ccc(-c2ccccc2)cc1)c1nc[nH]n1`, the IC50 in [2] (read-out: IC50) was 210 µM.

For `COc1ccc(OC)c(Cn2cnc(C(=O)NCc3ccc(-c4ccccc4)cc3)n2)c1`, the IC50 in [2] (read-out: IC50) is 40 µM.

For `O=C1C=CC(=O)C(c2ccc(I)cc2)=C1`, the Ratio in [1] was determined as 10 M⁻¹ s⁻¹.

Regarding `O=C1C=CC(=O)C(CCC(=O)O)=C1`, the Ratio in test [1] is 1.2 M⁻¹ s⁻¹. Also, the IC50 entry in test [2] is reported as “Not Active”.

For the molecule `C[C@]12CC[C@@H]3c4ccc(C5=CC(=O)C=CC5=O)cc4CC[C@H]3[C@@H]1CCC2=O`, in test [1], the Ratio is 3.9 M⁻¹ s⁻¹.

Turning to `O=C1C=CC(=O)C(Cn2cnc(C(=O)NCc3ccc(-c4ccccc4)cc3)n2)=C1`, the IC50 in [2] (read-out: IC50) came out at 2.5 µM.

On to `O=C1C=CC(=O)C=C1`, for which the Ratio in [1] is 17 M⁻¹ s⁻¹; in [6], 12.4 M⁻¹ s⁻¹; in test [12], 11.8 M⁻¹ s⁻¹. Besides, the Activity was 24% in [8] and 6% in test [9]. In addition, the inhibition entry in [13] is “Active”.

With `O=C1C=CC(=O)C(CC(=O)O)=C1`, the Ratio in [1] came out at 0.56 M⁻¹ s⁻¹. In addition, the IC50 in test [2] (read-out: IC50) worked out at 9.3 µM.

For `O=C1C=CC(=O)C(Cl)=C1`, the Ratio in test [1] was determined as 51 M⁻¹ s⁻¹.

As for `COC1=CC(=O)C=CC1=O`, the Ratio in [1] was determined as 4.1 M⁻¹ s⁻¹.

Turning to `O=C1C=CC(=O)C(CNCC(=O)Nc2cccc(OCc3ccccc3)c2)=C1`, the IC50 in test [2] (read-out: IC50) came out at 18 µM.

For `COC1=CC(=O)C(c2ccc(C)cc2)=CC1=O`, the inhibition entry in test [1] was “inactive”.

As to `NCC(=O)NCc1ccc(-c2ccccc2)cc1`, the IC50 in test [2] (read-out: IC50) is 160 µM.

`NCC(=O)Nc1ccc(Oc2ccccc2)cc1`: the IC50 was 120 µM in test [2] (read-out: IC50), 258 µM in test [4] and 163 µM in [5].

As for `COc1ccc(OC)c(Nc2cccc(C(=O)NCc3ccc(Oc4ccccc4)cc3)n2)c1`, the IC50 in test [2] (read-out: IC50) came to 200 µM.

With `CC(=O)Oc1cccc2c1C(=O)C=CC2=O`, the Ratio in [1] amounted to 4 M⁻¹ s⁻¹. Moreover, the Activity in test [8] was found to be 51%; in [9], 26%.

Consider `COc1ccc(OC)c(CNCC(=O)Nc2cccc(OCc3ccccc3)c2)c1`, for which the IC50 in test [2] (read-out: IC50) was found to be 25 µM.

`O=C1C=CC(=O)C(Nc2ccccn2)=C1`: the IC50 in test [2] (read-out: IC50) came out at 97 µM.

With `COC(=O)c1cccc(NC2=CC(=O)C=CC2=O)n1`, in test [2] (read-out: IC50), the IC50 amounted to 14 µM.

With `CC1=CC(=O)C=CC1=O`, in test [1], the Ratio came to 2.5 M⁻¹ s⁻¹. In addition, the Activity in test [8] is 35%; in [9] it was 5%.

Consider `O=C1C=CC(=O)c2c(OCc3ccccc3)cccc21`, for which the Ratio in test [1] was determined as 2 M⁻¹ s⁻¹. For the same molecule, the values for the Activity in [8] and in [9] were 57% and 39%, respectively.

Usually IC50 stands for the concentration that gives 50% inhibition. For orientation: Ki means the equilibrium dissociation constant of an inhibitor or competing ligand from its target. A low value points to a stronger hold on the target.
